According to ChEMBL document CHEMBL1782009, “Synthesis and characterization of new types of halogenated and alkylated imidazolidineiminothiones and a comparative study of their antitumor, antibacterial, and antifungal activities” (Eur J Med Chem, 2011):
Values after ≈ are worked out from the molar mass of the structure shown.

Key:
Micrococcus luteus = test: Antibacterial activity against Sarcina lutea ATCC 934 at 5 mg/ml after 24 hrs by agar disc diffusion method; assay type: functional; conditions: ATCC 934, 24 h, read-out: DIZ
Outline: (§1)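 Agar well-diffusion using 1 cm wells, each loaded with 100 of compound solution (5 mg/mL in DMF). Bacteria were maintained on nutrient agar and plated as a standard suspension. Plates were incubated 24 h at 35 °C, and inhibition zone diameters were measured.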

Escherichia coli = test: Antibacterial activity against Escherichia coli NCTC 10416 at 5 mg/ml after 24 hrs by agar disc diffusion method; assay type: functional; conditions: NCTC 10416, 24 h, read-out: DIZ; outline: as §1
Bacillus subtilis = test: Antibacterial activity against Bacillus subtilis NCTC 1040 at 5 mg/ml after 24 hrs by agar disc diffusion method; assay type: functional; conditions: NCTC 1040, 24 h, read-out: DIZ; outline: as §1
Candida albicans = test: Antifungal activity against Candida albicans IMRU 3669 at 5 mg/ml by agar disc diffusion method; assay type: functional; conditions: read-out: DIZ
[1] = Antitumor activity against mouse EAC cells assessed as inhibition of cell viability at 100 ug/ml by Trypan blue assay; assay type: functional; conditions: Ehrlich
Outline: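 EAC cells were taken by needle aspiration of ascitic fluid from preinoculated mice and diluted 1:10 in saline. Then 0.1 mL of cell suspension, 0.8 mL RPMI 1640 and 0.1 mL compound were incubated 2 h at 37 °C. Dead cells were counted by trypan blue exclusion, and % non-viable = non-viable/total cells × 100.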

Aspergillus flavus = test: Antifungal activity against Aspergillus flavus at 5 mg/ml by agar disc diffusion method; assay type: functional; conditions: read-out: DIZ
Staphylococcus aureus = test: Antibacterial activity against Staphylococcus aureus NCTC 7447 at 5 mg/ml after 24 hrs by agar disc diffusion method; assay type: functional; conditions: NCTC 7447, 24 h, read-out: DIZ; outline: as §1
HEp-2 [2] = test: Cytotoxicity against human Hep2 cells assessed as surviving fraction at 12.5 ug/ml after 48 hrs by SRB assay relative to control; assay type: functional
Outline: (§2)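 SRB assay per Skehan: compounds at 5.0, 12.5, 25 and 50 were added to cell monolayers in triplicate wells per dose for 48 h at 37 °C, 5% CO2. Cells were then fixed and stained with SRB, excess stain was removed with acetic acid, and bound dye was recovered in Tris EDTA. Surviving fraction was plotted against concentration, and IC50 was read from the dose–response curves.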

HepG2 [3] = test: Cytotoxicity against human HepG2 cells assessed as surviving fraction at 50 ug/ml after 48 hrs by SRB assay relative to control; assay type: functional; outline: as §2
HepG2 [4] = test: Cytotoxicity against human HepG2 cells assessed as surviving fraction at 5 ug/ml after 48 hrs by SRB assay relative to control; assay type: functional; outline: as §2
HCT-116 [5] = test: Cytotoxicity against human HCT116 cells after 48 hrs by SRB assay; assay type: functional, cell-based; conditions: HCT-116, 48 h; outline: as §2
HCT-116 [6] = test: Cytotoxicity against human HCT116 cells assessed as surviving fraction at 5 ug/ml after 48 hrs by SRB assay relative to control; assay type: functional; outline: as §2
HEp-2 [7] = test: Cytotoxicity against human Hep2 cells after 48 hrs by SRB assay; assay type: functional, cell-based; conditions: HEp-2, 48 h; outline: as §2
HEp-2 [8] = test: Cytotoxicity against human Hep2 cells assessed as surviving fraction at 25 ug/ml after 48 hrs by SRB assay relative to control; assay type: functional; outline: as §2
HEp-2 [9] = test: Cytotoxicity against human Hep2 cells assessed as surviving fraction at 5 ug/ml after 48 hrs by SRB assay relative to control; assay type: functional; outline: as §2
HepG2 [10] = test: Cytotoxicity against human HepG2 cells assessed as surviving fraction at 12.5 ug/ml after 48 hrs by SRB assay relative to control; assay type: functional; outline: as §2
HepG2 [11] = test: Cytotoxicity against human HepG2 cells after 48 hrs by SRB assay; assay type: functional, cell-based; conditions: HepG2, 48 h; outline: as §2
HeLa [12] = test: Cytotoxicity against human HeLa cells after 48 hrs by SRB assay; assay type: functional, cell-based; outline: as §2
HeLa [13] = test: Cytotoxicity against human HeLa cells assessed as surviving fraction at 50 ug/ml after 48 hrs by SRB assay relative to control; assay type: functional; outline: as §2
MCF7 [14] = test: Cytotoxicity against human MCF7 cells assessed as surviving fraction at 25 ug/ml after 48 hrs by SRB assay relative to control; assay type: functional; outline: as §2
MCF7 [15] = test: Cytotoxicity against human MCF7 cells assessed as surviving fraction at 50 ug/ml after 48 hrs by SRB assay relative to control; assay type: functional; outline: as §2
MCF7 [16] = test: Cytotoxicity against human MCF7 cells assessed as surviving fraction at 5 ug/ml after 48 hrs by SRB assay relative to control; assay type: functional; outline: as §2
HEp-2 [17] = test: Cytotoxicity against human Hep2 cells assessed as surviving fraction at 50 ug/ml after 48 hrs by SRB assay relative to control; assay type: functional; outline: as §2
HeLa [18] = test: Cytotoxicity against human HeLa cells assessed as surviving fraction at 25 ug/ml after 48 hrs by SRB assay relative to control; assay type: functional; outline: as §2
HCT-116 [19] = test: Cytotoxicity against human HCT116 cells assessed as surviving fraction at 25 ug/ml after 48 hrs by SRB assay relative to control; assay type: functional; outline: as §2
HCT-116 [20] = test: Cytotoxicity against human HCT116 cells assessed as surviving fraction at 12.5 ug/ml after 48 hrs by SRB assay relative to control; assay type: functional; outline: as §2
HepG2 [21] = test: Cytotoxicity against human HepG2 cells assessed as surviving fraction at 25 ug/ml after 48 hrs by SRB assay relative to control; assay type: functional; outline: as §2
MCF7 [22] = test: Cytotoxicity against human MCF7 cells assessed as surviving fraction at 12.5 ug/ml after 48 hrs by SRB assay relative to control; assay type: functional; outline: as §2
HCT-116 [23] = test: Cytotoxicity against human HCT116 cells assessed as surviving fraction at 50 ug/ml after 48 hrs by SRB assay relative to control; assay type: functional; outline: as §2
HeLa [24] = test: Cytotoxicity against human HeLa cells assessed as surviving fraction at 12.5 ug/ml after 48 hrs by SRB assay relative to control; assay type: functional; outline: as §2
HeLa [25] = test: Cytotoxicity against human HeLa cells assessed as surviving fraction at 5 ug/ml after 48 hrs by SRB assay relative to control; assay type: functional; outline: as §2
MCF7 [26] = test: Cytotoxicity against human MCF7 cells after 48 hrs by SRB assay; assay type: functional, cell-based; conditions: MCF7, 48 h; outline: as §2

SMILES: Cc1ccc(N2C(=N)C(=S)N(c3ccc(I)cc3)C2=O)cc1
- zone of inhibition at 5000 µg/mL (Micrococcus luteus): 13 mm
- zone of inhibition at 5000 µg/mL (Escherichia coli): 14 mm
- zone of inhibition at 5000 µg/mL (Bacillus subtilis): 16.5 mm
- zone of inhibition at 5000 µg/mL (Candida albicans): 17 mm
- inhibition at 100 µg/mL [1]: 40%
- zone of inhibition at 5000 µg/mL (Aspergillus flavus): 14 mm
- zone of inhibition at 5000 µg/mL (Staphylococcus aureus): 17 mm

SMILES: Cc1ccc(N2C(=N)C(=S)N(c3ccc(Cl)cc3)C2=O)cc1
- zone of inhibition at 5000 µg/mL (Micrococcus luteus): 21 mm
- zone of inhibition at 5000 µg/mL (Escherichia coli): 17 mm
- zone of inhibition at 5000 µg/mL (Bacillus subtilis): 16 mm
- zone of inhibition at 5000 µg/mL (Candida albicans): 12 mm
- inhibition at 100 µg/mL [1]: 10%
- zone of inhibition at 5000 µg/mL (Aspergillus flavus): 14 mm
- zone of inhibition at 5000 µg/mL (Staphylococcus aureus): 12 mm

SMILES: CSc1ccc(N2C(=N)C(=S)N(c3ccccc3)C2=O)cc1
- zone of inhibition at 5000 µg/mL (Micrococcus luteus): 25 mm
- zone of inhibition at 5000 µg/mL (Escherichia coli): 25.5 mm
- zone of inhibition at 5000 µg/mL (Bacillus subtilis): 23.5 mm
- zone of inhibition at 5000 µg/mL (Candida albicans): 24 mm
- inhibition at 100 µg/mL [1]: 1%
- zone of inhibition at 5000 µg/mL (Aspergillus flavus): 18 mm
- zone of inhibition at 5000 µg/mL (Staphylococcus aureus): 24 mm

SMILES: Cc1ccc(N2C(=N)C(=S)N(c3ccccc3)C2=O)cc1
- zone of inhibition at 5000 µg/mL (Micrococcus luteus): 18 mm
- zone of inhibition at 5000 µg/mL (Escherichia coli): 20 mm
- zone of inhibition at 5000 µg/mL (Bacillus subtilis): 21 mm
- zone of inhibition at 5000 µg/mL (Candida albicans): 22 mm
- inhibition at 100 µg/mL [1]: 10%
- zone of inhibition at 5000 µg/mL (Aspergillus flavus): 15 mm
- zone of inhibition at 5000 µg/mL (Staphylococcus aureus): 21.5 mm

SMILES: COc1ccc(N2C(=N)C(=S)N(c3ccc(OC)cc3OC)C2=O)cc1
- Activity (HEp-2 [2]): 0.2
- Activity (HepG2 [3]): 0.23
- zone of inhibition at 5000 µg/mL (Micrococcus luteus): 24 mm
- Activity (HepG2 [4]): 0.42
- IC50 (HCT-116 [5]): 3.73 mg/L (≈ 10 µM)
- zone of inhibition at 5000 µg/mL (Escherichia coli): 24.5 mm
- Activity (HCT-116 [6]): 0.35
- zone of inhibition at 5000 µg/mL (Bacillus subtilis): 20 mm
- zone of inhibition at 5000 µg/mL (Candida albicans): 22 mm
- inhibition at 100 µg/mL [1]: 80%
- IC50 (HEp-2 [7]): 3.89 mg/L (≈ 10.5 µM)
- Activity (HEp-2 [8]): 0.21
- Activity (HEp-2 [9]): 0.36
- zone of inhibition at 5000 µg/mL (Aspergillus flavus): 17 mm
- Activity (HepG2 [10]): 0.28
- IC50 (HepG2 [11]): 4.34 mg/L (≈ 11.7 µM)
- IC50 (HeLa [12]): 3.12 mg/L (≈ 8.4 µM)
- Activity (HeLa [13]): 0.23
- Activity (MCF7 [14]): 0.18
- Activity (MCF7 [15]): 0.27
- Activity (MCF7 [16]): 0.25
- Activity (HEp-2 [17]): 0.28
- Activity (HeLa [18]): 0.17
- Activity (HCT-116 [19]): 0.19
- Activity (HCT-116 [20]): 0.26
- Activity (HepG2 [21]): 0.19
- Activity (MCF7 [22]): 0.17
- Activity (HCT-116 [23]): 0.29
- zone of inhibition at 5000 µg/mL (Staphylococcus aureus): 20 mm
- Activity (HeLa [24]): 0.16
- Activity (HeLa [25]): 0.21
- IC50 (MCF7 [26]): 3.28 mg/L (≈ 8.83 µM)

SMILES: COc1ccc(N2C(=N)C(=S)N(c3ccc(Br)cc3)C2=O)cc1
- zone of inhibition at 5000 µg/mL (Micrococcus luteus): 19 mm
- zone of inhibition at 5000 µg/mL (Escherichia coli): 16 mm
- zone of inhibition at 5000 µg/mL (Bacillus subtilis): 18 mm
- zone of inhibition at 5000 µg/mL (Candida albicans): 12 mm
- inhibition at 100 µg/mL [1]: 10%
- zone of inhibition at 5000 µg/mL (Aspergillus flavus): 18 mm
- zone of inhibition at 5000 µg/mL (Staphylococcus aureus): 13 mm

SMILES: COc1ccc(N2C(=N)C(=S)N(c3ccc(Cl)cc3)C2=O)cc1
- zone of inhibition at 5000 µg/mL (Micrococcus luteus): 22 mm
- zone of inhibition at 5000 µg/mL (Escherichia coli): 23.5 mm
- zone of inhibition at 5000 µg/mL (Bacillus subtilis): 20 mm
- zone of inhibition at 5000 µg/mL (Candida albicans): 22 mm
- inhibition at 100 µg/mL [1]: 0.5%
- zone of inhibition at 5000 µg/mL (Aspergillus flavus): 17.5 mm
- zone of inhibition at 5000 µg/mL (Staphylococcus aureus): 19.5 mm

SMILES: CSc1ccc(N2C(=N)C(=S)N(c3ccc(I)cc3)C2=O)cc1
- zone of inhibition at 5000 µg/mL (Micrococcus luteus): 14 mm
- zone of inhibition at 5000 µg/mL (Escherichia coli): 14.5 mm
- zone of inhibition at 5000 µg/mL (Bacillus subtilis): 16 mm
- zone of inhibition at 5000 µg/mL (Candida albicans): 16.5 mm
- inhibition at 100 µg/mL [1]: 10%
- zone of inhibition at 5000 µg/mL (Aspergillus flavus): 15 mm
- zone of inhibition at 5000 µg/mL (Staphylococcus aureus): 16.5 mm
